Experimental data from different studies.
Compare with care: the assays were run in different laboratories.
Target: Activin receptor type-1 (ACVR1, Homo sapiens, UniProt Q04771)
Residues used in one study (Q04771 21-509): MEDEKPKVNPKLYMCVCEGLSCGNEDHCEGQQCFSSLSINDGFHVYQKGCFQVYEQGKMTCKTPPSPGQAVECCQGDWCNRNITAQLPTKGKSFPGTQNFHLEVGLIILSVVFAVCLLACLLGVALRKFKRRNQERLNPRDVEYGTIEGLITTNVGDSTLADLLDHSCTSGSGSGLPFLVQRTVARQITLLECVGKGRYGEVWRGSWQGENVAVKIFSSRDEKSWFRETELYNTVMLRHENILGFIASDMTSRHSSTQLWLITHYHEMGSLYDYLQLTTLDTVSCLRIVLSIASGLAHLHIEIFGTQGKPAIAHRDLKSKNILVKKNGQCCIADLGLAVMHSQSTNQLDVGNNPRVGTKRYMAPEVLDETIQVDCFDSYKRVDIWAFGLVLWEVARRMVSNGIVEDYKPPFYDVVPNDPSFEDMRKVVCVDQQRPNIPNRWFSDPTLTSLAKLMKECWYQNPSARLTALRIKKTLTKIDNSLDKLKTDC

Cc1nn(C)cc1-c1nc2c(N3CCN(Cc4ccc(Cl)cc4)CC3)c(Cl)cnc2[nH]1 — remaining binding (binding; competition with immobilised ligand; 1 µM): 90%
Cn1cncc1[C@](O)(COc1ccc(C#N)cc1-c1ccc(OC(F)(F)F)cc1)c1ccc(C#N)cc1 — remaining binding (cell-free assay; competition with immobilised ligand; 1 µM): 78%
Cn1cc(-c2cccc(N3CCc4c(sc5c4CC(C)(C)C5)C3=O)c2CO)cc(Nc2ccncn2)c1=O — inhibition (enzyme activity; inhibitor; 1 µM): -1%
CC(C)(C)c1cc(C=C(C#N)C#N)cc(Br)c1O — remaining activity (enzyme activity; inhibitor; 0.5 µM): 102%
COc1ncccc1-c1cnn2ccc(N3CCN(C(=O)OC(C)C)CC3)nc12 — remaining binding (binding; competition with immobilised ligand; 1 µM): 72%
Nc1ncc(-c2nc(N3CCOCC3)nc(N3CCOCC3)n2)c(C(F)F)n1 — remaining binding (cell-free assay; competition with immobilised ligand; 10 µM): 83%
O=c1[nH]c2ccccc2n1C1CCN(Cc2ccc(-c3[nH]c4cc5ncnc5cc4nc3-c3ccccc3)cc2)CC1 — remaining signal (cell-free assay; 0.5 µM): 102%
N#CC1(c2ccccn2)CCN(Cc2cc(C(=O)O)c(=O)n3ccccc23)CC1 — remaining binding (cell-free assay; competition with immobilised ligand; 1 µM): 96%
